Experimental data taken from ChEMBL document CHEMBL5608183, “Synthesis and evaluation of 3,4,5-trisubstituted triazoles as G protein-biased kappa opioid receptor agonists” (Eur J Med Chem, 2024).
Active and inactive are the calls of the source. No cut-off for these calls is given here.

Legend:
[1] = Metabolic stability in mouse liver microsome assessed as half life at 1 uM by LC-MS/MS analysis; format: ADME; conditions: liver microsomes
How it was run: (§1)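 Hepatic microsomes (1 mg/mL) were incubated with 1 μM compound at 37 °C with continuous shaking. Reactions were quenched with acetonitrile at 5-min intervals over 1 h and filtered. Half-life was determined by LC-MS/MS.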

[2] = Metabolic stability in human liver microsome assessed as half life at 1 uM by LC-MS/MS analysis; format: ADME, microsomes; conditions: for half-life at 1 µM: liver microsomes; for t1/2: microsomes, 1 µM; how it was run: as §1
[3] = biological target: T1, Kappa-type opioid receptor (Homo sapiens, UniProt P41145); test: Agonist activity at recombinant human kappa opioid receptor extracted from CHO cell membrane assessed as induction of [35S]GTPgammaS binding by measuring maximum efficacy at 10 uM incubated for 1 hr by TopCount NXT Microplate Scintillation and Luminescence Counter analysis relative to U69,593; format: functional, cell membranes
T1 sequence (P41145 whole entry): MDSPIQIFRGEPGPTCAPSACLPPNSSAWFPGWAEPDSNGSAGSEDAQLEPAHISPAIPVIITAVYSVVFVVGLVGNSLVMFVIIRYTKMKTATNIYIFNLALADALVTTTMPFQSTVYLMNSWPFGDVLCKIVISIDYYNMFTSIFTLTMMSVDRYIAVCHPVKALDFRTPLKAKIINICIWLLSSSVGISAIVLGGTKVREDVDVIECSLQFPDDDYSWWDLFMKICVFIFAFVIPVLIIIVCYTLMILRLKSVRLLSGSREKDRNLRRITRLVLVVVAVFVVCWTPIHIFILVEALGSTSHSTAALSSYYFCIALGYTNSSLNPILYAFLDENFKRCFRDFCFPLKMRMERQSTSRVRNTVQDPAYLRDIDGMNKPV

[4] = biological target: T1, Kappa-type opioid receptor; test: Agonist activity at recombinant human kappa opioid receptor extracted from CHO cell membrane assessed as induction of [35S]GTPgammaS binding incubated for 1 hr by TopCount NXT Microplate Scintillation and Luminescence Counter analysis; format: functional, cell membranes
[5] = biological target: T1, Kappa-type opioid receptor; test: Agonist activity at human kappa opioid receptor tranfected in U2OS cells co-transfected with arrestin2-EFC assessed as induction of beta arrestin2 recruitment incubated for 90 mins by Synergy HT luminometer; format: functional, cell-based
How it was run: (§2)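 PathHunter enzyme-fragment complementation in U2OS cells stably expressing hKOR and βarrestin2, grown in MEM with 10% FBS, geneticin and hygromycin B, run per manufacturer's protocol. Concentration–response curves were fit by three-parameter nonlinear regression, normalized to vehicle and to maximal stimulation by the reference agonist U69,593 on the same plate. 2–4 replicates per experiment; n ≥ 3 independent experiments; 95% CI.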

[6] = biological target: T1, Kappa-type opioid receptor; test: Agonist activity at human kappa opioid receptor tranfected in U2OS cells co-transfected with arrestin2-EFC assessed as induction of beta arrestin2 recruitment by measuring maximum efficacy incubated for 90 mins by Synergy HT luminometer relative to […]; format: functional, cell-based
How it was run: as §2, with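 “plate.” for “plate. 2–4 replicates per experiment; n ≥ 3 independent experiments; 95% CI.”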

[7] = biological target: Mu-type opioid receptor (Homo sapiens) (UniProt P35372); test: Binding affinity to Mu opioid receptor (unknown origin) assessed as inhibition of [3H]-D-Ala2,N-MePhe4,Gly-ol-enkephalin binding at 10 uM by radioligand binding assay relative to control
Sequence of Mu-type opioid receptor (Homo sapiens) (P35372 whole entry): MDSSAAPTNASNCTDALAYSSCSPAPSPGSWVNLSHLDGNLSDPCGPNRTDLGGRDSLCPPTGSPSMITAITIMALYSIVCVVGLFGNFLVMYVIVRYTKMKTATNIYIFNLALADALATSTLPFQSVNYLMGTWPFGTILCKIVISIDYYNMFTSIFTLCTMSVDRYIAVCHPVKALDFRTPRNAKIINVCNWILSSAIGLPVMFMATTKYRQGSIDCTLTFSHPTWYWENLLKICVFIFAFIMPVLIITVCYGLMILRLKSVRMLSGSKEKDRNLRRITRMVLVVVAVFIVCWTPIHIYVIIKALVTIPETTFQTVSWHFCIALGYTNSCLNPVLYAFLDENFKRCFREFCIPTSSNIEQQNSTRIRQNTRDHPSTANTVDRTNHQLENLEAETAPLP

[8] = biological target: T1, Kappa-type opioid receptor; test: Displacement of [3H]-[…] from kappa opioid receptor (unknown origin) assessed as inhibition constant by radioligand binding assay
[9] = biological target: Delta-type opioid receptor (Homo sapiens) (UniProt P41143); test: Binding affinity to delta opioid receptor (unknown origin) assessed as inhibition of [3H]-D-Ala2,D-Leu5-enkephalin binding at 10 uM by radioligand binding assay relative to control
Sequence of Delta-type opioid receptor (Homo sapiens) (P41143 whole entry): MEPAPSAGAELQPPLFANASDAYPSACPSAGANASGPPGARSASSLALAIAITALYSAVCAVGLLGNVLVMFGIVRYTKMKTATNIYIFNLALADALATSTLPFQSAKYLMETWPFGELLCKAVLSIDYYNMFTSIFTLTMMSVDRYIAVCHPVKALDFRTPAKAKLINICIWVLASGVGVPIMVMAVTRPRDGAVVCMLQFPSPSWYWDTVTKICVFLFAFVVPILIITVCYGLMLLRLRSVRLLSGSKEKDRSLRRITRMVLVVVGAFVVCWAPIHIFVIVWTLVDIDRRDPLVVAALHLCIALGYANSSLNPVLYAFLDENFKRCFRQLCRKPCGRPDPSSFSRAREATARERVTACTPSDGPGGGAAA

[10] = biological target: T1, Kappa-type opioid receptor; test: Binding affinity to kappa opioid receptor (unknown origin) assessed as inhibition of [3H]-[…] binding at 10 uM by radioligand binding assay relative to control; conditions: filed as agonist

| SMILES | half-life at 1 µM [1] [min] | half-life at 1 µM [2] [min] | EC50 [4] [nM] | Emax ([3]; filed as agonist) [%] | EC50 [5] [nM] | Emax ([6]; filed as agonist) [%] | also measured |
| --- | --- | --- | --- | --- | --- | --- | --- |
| OC(Cc1nnc(-c2ccccn2)n1Cc1cccs1)c1ccccc1 (stereo not given) | 2.6 | 20.7 |  |  |  |  | Emax [3]: 17% |
| FC(Cc1ccccc1)c1nnc(-c2ccccn2)n1Cc1ccco1 (stereo not given) | 1.9 | 9.1 |  |  |  |  |  |
| Cc1ccc(/C=C/c2nnc(-c3nccn3C)n2Cc2cccs2)cc1C(F)(F)F |  |  | 787 |  |  |  |  |
| Cc1ccc(CCc2nnc(-c3ccc4ccccc4c3)n2Cc2cccs2)cc1C(F)(F)F |  |  | 2960 |  |  |  |  |
| Cc1ccc(/C=C/c2nnc(-c3ccccn3)n2Cc2cccs2)cc1C(F)(F)F | 30.2 | 22 | 496 | 79 |  |  |  |
| Cc1ccc(CCc2nnc(-c3ccccn3)n2Cc2cccnc2)cc1C(F)(F)F | 1.6 | 1.7 | 55 | 87 | 421 | 119 |  |
| O=C(Cc1ccccc1)c1nnc(-c2ccccn2)n1Cc1ccco1 | 1.2 | 8.1 |  |  |  |  | Emax [3]: 4% |
| Cc1ccc(CCc2nnc(-c3ccccn3)n2Cc2ccccc2)cc1C(F)(F)F | 1.3 | 0.9 | 83 |  | 6740 | 183 |  |
| Cc1ccc(CCc2nnc(-c3ccccn3)n2Cc2nccs2)cc1C(F)(F)F |  |  | 34 | 64 | 1290 | 95 |  |
| FC(Cc1nnc(-c2ccccn2)n1Cc1cccs1)c1ccccc1 (stereo not given) | 0.9 | 7.2 |  | 82 |  |  |  |
| FC(F)(F)c1ccccc1CCc1nnc(-c2ccccn2)n1Cc1cccs1 |  |  | 429 |  |  |  |  |
| Cc1ccc(CCc2nnc(-c3ccccn3)n2Cc2ccccn2)cc1C(F)(F)F |  |  | 175 | 84 | 8120 | 127 |  |
| Cc1ccc(CCc2nnc(-c3cccnc3)n2Cc2cccs2)cc1C(F)(F)F |  |  | 1880 | 85 |  |  |  |
| Clc1ccc(CCc2nnc(-c3ccccn3)n2Cc2cccs2)cc1 | 3.3 | 3.3 | 33 | 86 | 2870 | 137 |  |
| Brc1cccc(CCc2nnc(-c3ccccn3)n2Cc2cccs2)c1 |  |  | 51 | 89 | 5610 | 118 |  |
| Cc1ccc(CCc2nnc(-c3ccccc3)n2Cc2cccs2)cc1C(F)(F)F | 0.9 | 1.8 | 406 |  |  |  |  |
| Cc1ccc(CCc2nnc(-c3ccccn3)n2Cc2cccs2)cc1C(F)(F)F | 1.5 | 1.4 | 11 |  | 594 | 102 | inhibition [7]: 30.9%; Ki [8]: 5.8 nM; inhibition [9]: 30.7%; inhibition [10]: 99.7% |
| Cc1ccc(CCc2nnc(-c3ccccn3)n2Cc2ccco2)cc1C(F)(F)F | 0.8 |  | 21 | 90 | 803 |  | t1/2 [2]: 0.9 min |
| Brc1ccc(CCc2nnc(-c3ccccn3)n2Cc2cccs2)cc1 |  |  | 20 | 92 | 723 | 93 |  |
| Cc1ccc(CSc2nnc(-c3ccccn3)n2Cc2ccco2)cc1C(F)(F)F |  |  |  |  |  |  | t1/2 [2]: 1.1 min |
| c1ccc(-c2nnc(CCc3ccc4ccccc4c3)n2Cc2cccs2)nc1 |  |  | 12 |  | 896 |  |  |

| SMILES | half-life at 1 µM [1] [min] | half-life at 1 µM [2] [min] | EC50 [4] [nM] | Emax ([3]; filed as agonist) [%] | EC50 [5] [nM] | Emax ([6]; filed as agonist) [%] | also measured |
| --- | --- | --- | --- | --- | --- | --- | --- |
| Cc1ccc(CCc2nnc(-c3ccccn3)n2-c2ccccc2)cc1C(F)(F)F | 1 | 1.6 |  |  |  |  | Activity [4]: inactive |
| Cc1ccc(CCc2nnc(-c3ccncn3)n2Cc2cccs2)cc1C(F)(F)F |  |  | 991 |  |  |  |  |
| Fc1ccc(CCc2nnc(-c3ccccn3)n2Cc2cccs2)cc1 |  |  | 284 | 90 | 2640 | 97 |  |
| Cc1ccc(CCc2nnc(-c3ccc4ccccc4n3)n2Cc2cccs2)cc1C(F)(F)F |  |  | 872 |  |  |  |  |
| Brc1ccccc1CCc1nnc(-c2ccccn2)n1Cc1cccs1 |  |  | 358 | 84 |  |  |  |
| Cc1ccc(CCc2nnc(-c3cccc4ccccc34)n2Cc2cccs2)cc1C(F)(F)F |  |  | 429 |  |  |  |  |
| Cc1ccc(/C=C/c2nnc(-c3ccccn3)n2Cc2nccs2)cc1C(F)(F)F |  |  | 1130 | 83 |  |  |  |
| Cc1ccc(CCc2nnc(-c3ccccn3)n2Cc2ccncc2)cc1C(F)(F)F |  |  |  |  |  |  | Activity [4]: inactive |
| Cc1ccc(CCc2nnc(-c3ccccn3)n2CC2CC2)cc1C(F)(F)F |  |  | 213 |  | 6220 |  |  |
| Cc1ccc(CCc2nnc(-c3ncccc3C)n2Cc2cccs2)cc1C(F)(F)F |  |  | 13 |  | 1610 | 118 |  |
| Cc1ccc(/C=C/c2nnc(-c3ccccn3)n2Cc2ccco2)cc1C(F)(F)F | 32.2 |  | 1170 | 89 |  |  | t1/2 [2]: 18 min |
| Cc1ccc(CCc2nnc(-c3nccn3C)n2Cc2cccs2)cc1C(F)(F)F | 1.5 | 3.1 | 34 | 91 | 1020 | 132 |  |
| c1ccc(-c2nnc(-c3ccccn3)n2Cc2cccs2)cc1 | 1 | 69.7 |  |  |  |  |  |
| OC(Cc1ccccc1)c1nnc(-c2ccccn2)n1Cc1ccco1 (stereo not given) | 2.5 | 17.4 |  |  |  |  | Emax [3]: 20% |
| Clc1ccc(CCc2nnc(-c3ccccn3)n2Cc2cccs2)c(Cl)c1 | 2.6 | 2.1 | 32 | 91 | 5160 | 154 |  |
| Cc1ccc(/C=C/c2nnc(-c3nccn3C)n2Cc2nccs2)cc1C(F)(F)F |  |  |  | 309 | 2190 |  | Emax [6]: 36% |
| c1ccc(-c2nnc(CCc3cccc4ccccc34)n2Cc2cccs2)nc1 |  |  | 184 |  |  |  |  |
| c1ccc(CCc2nnc(-c3ccccn3)n2Cc2cccs2)cc1 | 1.6 | 5.5 | 926 | 76 |  |  |  |
| COc1ccc(CCc2nnc(-c3ccccn3)n2Cc2cccs2)cc1 |  |  | 122 |  |  |  |  |
| Clc1ccc(CCc2nnc(-c3ccccn3)n2Cc2cccs2)cc1Cl | 1.2 | 1.5 | 5 |  | 319 |  |  |
| Cc1ccc(CCc2nnc(-c3ncccn3)n2Cc2cccs2)cc1C(F)(F)F |  |  | 57 |  | 2220 | 150 |  |
